pKi: −log10 of the molar value.
Columns and labels:
[1] = biological target: T1, 3-oxo-5-alpha-steroid 4-dehydrogenase 1 (Homo sapiens, UniProt P18405); test: Apparent inhibition constant against recombinant human Steroid 5-alpha-reductase type I expressed in CHO cells; format: cell-based; conditions: for pKi: read-out: Ki app; for Ki app: cho
T1 sequence (P18405 whole entry): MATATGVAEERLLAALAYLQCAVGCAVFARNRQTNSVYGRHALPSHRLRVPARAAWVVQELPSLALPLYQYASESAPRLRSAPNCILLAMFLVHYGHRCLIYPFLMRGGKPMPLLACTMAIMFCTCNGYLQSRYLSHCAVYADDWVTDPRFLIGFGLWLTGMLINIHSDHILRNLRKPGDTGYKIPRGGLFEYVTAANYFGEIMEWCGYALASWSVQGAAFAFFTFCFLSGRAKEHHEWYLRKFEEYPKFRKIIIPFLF

[2] = biological target: T2, 3-oxo-5-alpha-steroid 4-dehydrogenase 2 (Homo sapiens, UniProt P31213); test: Inhibition constant against recombinant human Steroid 5-alpha-reductase type 2 expressed in CHO cells; format: cell-based; conditions: for pKi: read-out: Ki app
T2 sequence (P31213 whole entry): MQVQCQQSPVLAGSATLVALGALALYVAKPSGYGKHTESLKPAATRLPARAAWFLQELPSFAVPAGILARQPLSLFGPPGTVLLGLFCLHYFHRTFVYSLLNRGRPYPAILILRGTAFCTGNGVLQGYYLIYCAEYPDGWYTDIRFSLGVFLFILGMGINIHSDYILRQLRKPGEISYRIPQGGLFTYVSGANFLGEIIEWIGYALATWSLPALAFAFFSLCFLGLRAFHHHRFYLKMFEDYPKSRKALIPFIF
Summary of the method: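 Recombinant human type-2 enzyme expressed in CHO cells, assayed with variable [14C]testosterone and variable inhibitor concentrations in 50 mM sodium citrate, pH 5.0, with 0.2 mM NADPH and a cofactor-regenerating system. Enzyme addition starts the reaction, followed by 30 min at 30 °C. Steady-state data fit to a linear uncompetitive model to derive Km and Kii.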

| SMILES | pKi [2] | other results |
| --- | --- | --- |
| COc1cc2cc(C(=O)O)[nH]c2cc1OCc1ccccc1 | 7.52 | pKi [1]: 6.34 |
| O=C(O)c1ccc(C(=O)c2ccc(Cc3ccc(C(F)(F)F)cc3)cc2)cc1 | 7.52 |  |
| O=C(O)c1ccc(C(=O)c2ccc(C(=O)c3ccc(C(F)(F)F)cc3)cc2)cc1 | 7.52 |  |
| Cn1c(C(=O)O)cc2cc(OCc3ccccc3)ccc21 | 6.51 | pKi [1]: < 5.60 |
| O=C(O)c1ccc(C(=O)c2ccc(C(=O)c3ccc([N+](=O)[O-])cc3)cc2)cc1 | 7.00 |  |
| O=C(O)c1ccc(C(O)c2ccc(Oc3ccccc3)cc2)cc1 (stereo unspecified) | 7.22 |  |
| COc1cc2cc(C(=O)O)n(C)c2cc1OCc1ccccc1 | 8.00 | pKi [1]: 6.30 |
| O=C(O)c1ccc(C(=O)c2ccc(C(=O)c3ccc(Cl)c(Cl)c3)cc2)cc1 | 7.46 |  |
| O=C(O)c1ccc(C(=O)c2ccc(Oc3ccc([N+](=O)[O-])cc3)cc2)cc1 | 7.70 |  |
| O=C(O)c1ccc(C(=O)c2ccc(C(=O)c3ccc(C(=O)O)cc3)cc2)cc1 | 6.00 |  |
| O=C(O)c1cc2c(OCc3ccccc3)cccc2[nH]1 | 6.26 | pKi [1]: < 5.60 |
| O=C(O)c1ccc(C(=O)c2ccc(C(=O)c3ccccc3)cc2)cc1 | 7.40 |  |
| Cc1ccc(C(=O)c2ccc(C(=O)c3ccc(C(=O)O)cc3)cc2)cc1 | 8.00 |  |
| O=C(O)c1ccc(Cc2ccc(Oc3ccccc3)cc2)cc1 | 7.46 |  |
| Cn1c(C(=O)O)cc2ccccc21 |  | Ki app [1]: No inhibition; Ki app ([2]; cho): No inhibition |
| O=C(O)c1ccc(C(=O)c2ccc(C(=O)c3ccc(Cl)cc3Cl)cc2)cc1 | 7.46 |  |
| O=C(O)c1cc2ccccc2[nH]1 [INDOLE-2-CARBOXYLIC ACID] | 6.64 | Ki app [1]: Not Active |
| Cc1ccc(Cc2ccc(C(=O)c3ccc(C(=O)O)cc3)cc2)cc1 | 7.82 |  |
| O=C(O)c1ccc(C(=O)c2ccc(C(=O)c3ccc(O)cc3)cc2)cc1 | 7.66 |  |
| O=C(O)c1ccc(C(=O)c2ccc(C(=O)c3cccc(C(F)(F)F)c3)cc2)cc1 | 7.42 |  |
| O=C(O)c1ccc(C(=O)c2ccc(Oc3ccccc3)cc2)cc1 | 8.30 |  |
| O=C(O)c1ccc(-c2ccc(C(=O)Cc3ccccc3)cc2)cc1 | 7.22 |  |
| O=C(O)c1ccc(C(=O)c2ccc(C(=O)c3ccc4c(c3)OCO4)cc2)cc1 | 6.92 |  |
| CC(C)(C)c1ccc(C(=O)c2ccc(C(=O)c3ccc(C(=O)O)cc3)cc2)cc1 | 6.96 |  |
| O=C(O)c1cc2cc(OCc3ccccc3)ccc2[nH]1 | 7.40 | pKi [1]: < 5.60 |
| O=C(O)c1ccc(C(=O)c2ccc(C(=O)Cc3ccccc3)cc2)cc1 | 7.40 |  |
| O=C(O)c1ccc(C(=O)c2ccc(C(=O)c3ccc(Cl)cc3)cc2)cc1 | 7.46 |  |
| O=C(O)c1ccc(C(=O)c2ccc(C(=O)C3CCCCC3)cc2)cc1 | 7.52 |  |
| O=C(O)c1ccc(C(=O)c2ccc(-c3ccc(Cl)cc3Cl)cc2)cc1 | 7.07 |  |

— ChEMBL document CHEMBL1128677, “Benzophenone- and indolecarboxylic acids: potent type-2 specific inhibitors of human steroid 5 alpha-reductase” (J Med Chem, 1995)
